Measurements: ChEMBL document CHEMBL1121666, “Synthesis and serotonin-like activity of 2-amino-5,8-dimethoxy-6-methyl-1,2-dihydronaphthalene” (J Med Chem, 1981)

How the values were obtained:
[1] = tested on: Rattus norvegicus; assay: Compound was evaluated for the incidence of serotonin syndrome […] by intraperitoneal administration at the dose 4 mg/kg; 1/3; assay type: functional
Procedure, shortened: (§1)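 Male Sprague–Dawley rats (200–300 g) were given the racemic hydrochloride salts intraperitoneally at 1–16 mg/kg, following the Sloviter protocol. A rat was scored positive only when forepaw padding, splayed hindlimbs, and head weaving or tremor were all present. Incidence is reported as responders/rats dosed, with […] rats per dose.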

[2] = tested on: Rattus norvegicus; assay: Compound was evaluated for the incidence of serotonin syndrome […] by intraperitoneal administration at the dose 8 mg/kg; 0/3; assay type: functional; procedure, shortened: as §1
[3] = Acid dissociation constant was determined; assay type: ADME
[4] = tested on: Rattus norvegicus; assay: Compound was evaluated for the incidence of serotonin syndrome […] by intraperitoneal administration at the dose 16 mg/kg; 2/3; assay type: functional; procedure, shortened: as §1
[5] = tested on: Rattus norvegicus; assay: Compound was evaluated for the incidence of serotonin syndrome […] by intraperitoneal administration at the dose 2 mg/kg; 0/3; assay type: functional; procedure, shortened: as §1
[6] = tested on: Rattus norvegicus; assay: Compound was evaluated for the incidence of serotonin syndrome […] by intraperitoneal administration at the dose 8 mg/kg; 3/8; assay type: functional
[7] = tested on: Rattus norvegicus; assay: Compound was evaluated for the incidence of serotonin syndrome […] by intraperitoneal administration at the dose 16 mg/kg; 3/3; assay type: functional; procedure, shortened: as §1
[8] = tested on: Rattus norvegicus; assay: Compound was evaluated for the incidence of serotonin syndrome […] by intraperitoneal administration at the dose 4 mg/kg; 0/8; assay type: functional

| Structure (SMILES) | Incidence [1] | Incidence [2] | pKa [3] | Incidence [4] | Incidence [5] | Incidence [6] | Incidence [7] | Incidence [8] |
| --- | --- | --- | --- | --- | --- | --- | --- | --- |
| COc1cc(C)c(OC)c2c1CC(N)C=C2.Cl (stereo not given) | 1 | 0 | 8.93 | 2 | 0 | – | – | – |
| COc1cc(C)c(OC)c2c1CC(N)CC2.Cl (stereo not given) | – | – | – | – | 0 | 3 | 3 | 0 |
| COc1cc(C2CC2N)c(OC)cc1C (stereo not given) | – | – | 8.11 | – | – | – | – | – |
